The text below walks through data of ChEMBL document CHEMBL1122607, “Heterocyclic analogues of chlorcyclizine with potent hypolipidemic activity” (J Med Chem, 1984).

Assay type in all cases: functional
The subject of assay [1] is Rattus norvegicus. Nature of the assay: Hypolipidemic activity was measured as reduction in rat serum cholesterol after oral administration in male Wistar rats at 100 mg/(kg day). Summed up:
(§1)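 Cholesterol-fed rats given the test compound orally by gavage on the last 3 days, with controls receiving vehicle (0.5% tragacanth mucilage). After overnight starvation, rats were killed under CO2 3 h after the last dose and bled by cardiac puncture. Serum cholesterol and triglyceride were measured by autoanalyzer and expressed as percentage reduction from control levels, with Student's t test.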

Assay [2] concerns Rattus norvegicus. The assay is described as follows: Hypolipidemic activity was measured as reduction in rat serum triglyceride after oral administration in male Wistar rats at 100 mg / (kg day). In outline:
as §1

Assay [3] relates to Rattus norvegicus. The assay is described as follows: Minimum effective dose (MED) is the dose (mg/kg)that cause significant reduction in serum cholesterol of 30% compared to concurrent controls. Also on record: unit: mg/kg. In outline:
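MED was calculated from the log dose/response curve as the dose giving a statistically significant 30% fall in serum cholesterol versus concurrent controls. Measured in the 3-day oral cholesterol-fed rat screen, or in a 2-week test: groups of eight young male Wistar rats on cholesterol/cholic acid-supplemented or normal diet, dosed orally by gavage daily for 14 days, vehicle 0.5% tragacanth mucilage.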

Assay [4] has as its system Rattus norvegicus. The assay is described as follows: Hypolipidemic activity was measured as reduction in rat serum cholesterol after oral administration in male Wistar rats at 30 mg / (kg day). Summed up:
as §1

Assay [5] has as its system Rattus norvegicus. The assay is described as follows: Hypolipidemic activity was measured as reduction in rat serum triglyceride after oral administration in male Wistar rats at 10 mg / (kg day). In outline:
as §1

The test system of assay [6] is Rattus norvegicus. The assay is described as follows: Hypolipidemic activity was measured as reduction in rat serum triglyceride after oral administration in male Wistar rats at 30 mg / (kg day). In outline:
as §1

Assay [7] deals with Rattus norvegicus. The assay is described as follows: Hypolipidemic activity was measured as reduction in rat serum cholesterol after oral administration in male Wistar rats at 10 mg / (kg day). Summed up: as §1

SMILES strings stand for the structures.

On to `Cc1cc(C(c2ccccc2OC(C)C)N2CCN(C)CC2)sn1` (stereo not given), for which the results for the Reduction with Rattus norvegicus [1] and with Rattus norvegicus [2] were 83% and 86%, respectively.
Regarding `CCOC(=O)C(C)(C)Oc1ccc(Cl)cc1` [CLOFIBRATE], the MED in the assay with Rattus norvegicus [3] was found to be 200.
As to `Cc1noc(C)c1C(OC1CCCN(C)C1)c1ccc(C(C)C)cc1` (stereo not given), the Reduction in the assay on Rattus norvegicus [1] worked out at 79%; in the assay on Rattus norvegicus [4], 38%; with Rattus norvegicus [5], 12%; in the assay with Rattus norvegicus [6], 16%; with Rattus norvegicus [7], 32%; in the assay with Rattus norvegicus [2] it was 52%.
`Cc1noc(C)c1C(c1ccccc1Cl)N1CCNCC1` (stereo not given): the Reduction in the assay on Rattus norvegicus [1] stood at 87%; in the assay with Rattus norvegicus [4] it was 14%; in the assay with Rattus norvegicus [6], 62%; with Rattus norvegicus [2], 97%.
`O=C(O)c1cccnc1` [NIACIN] registered an MED with Rattus norvegicus [3] of 400.
For `Cc1cc(C(c2ccc(Oc3ccccc3)cc2)N2CCN(C)CC2)sn1` (stereo not given), the Reduction in the assay on Rattus norvegicus [1] worked out at 42%; with Rattus norvegicus [4], 17%; in the assay with Rattus norvegicus [6], 25%; in the assay on Rattus norvegicus [2] it was 59%.
`Cc1cc(C(c2ccccc2C(C)C)N2CCN(C)CC2)sn1` (stereo not given): the Reduction is listed as 36% with Rattus norvegicus [4] and 9% in the assay on Rattus norvegicus [6].
Regarding `Cc1cc(C(c2ccc(C(C)C)cc2)C2CCN(C)CC2)sn1` (stereo not given), the Reduction in the assay with Rattus norvegicus [1] was found to be 45%; in the assay on Rattus norvegicus [4] it was 12%; with Rattus norvegicus [6], 32%; in the assay on Rattus norvegicus [2], 42%.
As for `Cc1cc(C(c2cccc(Cl)c2)N2CCN(C)CC2)sn1` (stereo not given), the Reduction in the assay on Rattus norvegicus [1] is given as 33%; with Rattus norvegicus [2] it was 41%.
In the case of `CCc1ccccc1C(c1cc(C)ns1)N1CCN(C)CC1` (stereo not given), the Reduction in the assay on Rattus norvegicus [1] is on record as 81%; in the assay on Rattus norvegicus [4], 71%; with Rattus norvegicus [2] it was 88%.
On to `Cc1noc(C)c1C(c1ccccc1Cl)N1CCN(C)CC1` (stereo not given), for which the Reduction turned out to be 52% in the assay on Rattus norvegicus [1], 7% in the assay with Rattus norvegicus [4], 6% with Rattus norvegicus [6] and 41% in the assay on Rattus norvegicus [2].
For the molecule `Cc1ccccc1C(c1sncc1C)N1CCN(C)CC1` (stereo not given), the Reduction in the assay on Rattus norvegicus [1] amounted to 72%; in the assay on Rattus norvegicus [2], 64%.
In the case of `Cc1cc(C(OCCN(C)C)c2ccc(C(C)C)cc2)sn1` (stereo not given), the Reduction with Rattus norvegicus [1] is on record as 45%; in the assay with Rattus norvegicus [4] it was 3%; in the assay with Rattus norvegicus [6] it was 36%; in the assay on Rattus norvegicus [2], 41%.
In the case of `Cc1cc(C(SCCN(C)C)c2ccc(C(C)C)cc2)sn1` (stereo not given), the Reduction with Rattus norvegicus [1] came out at 36%; in the assay with Rattus norvegicus [2], 55%.
Taken in the same sequence, the figures for `Cc1cc(C(c2ccc(OC(C)C)cc2)N2CCN(C)CC2)sn1` (stereo not given) were 33% and 31%.
Turning to `CN1CCN(C(c2ccccc2)c2ccccn2)CC1` (stereo not given), the Reduction was 81% with Rattus norvegicus [1], 22% in the assay on Rattus norvegicus [4], 16% in the assay with Rattus norvegicus [6] and 74% with Rattus norvegicus [2].
For the molecule `Cc1nc(C)c(C(c2ccccc2Cl)N2CCN(C)CC2)s1` (stereo not given), the Reduction in the assay with Rattus norvegicus [1] was 78%; in the assay on Rattus norvegicus [2], 79%.
For `Cc1cc(C(c2ccc(C3CCCCC3)cc2)N2CCN(C)CC2)sn1` (stereo not given), the Reduction with Rattus norvegicus [1] is 64%; in the assay with Rattus norvegicus [4], 7%; in the assay on Rattus norvegicus [2], 73%.
For the molecule `CCc1ccc(C(c2sncc2C)N2CCN(CCO)CC2)cc1` (stereo not given), the Reduction in the assay on Rattus norvegicus [4] is on record as 45%; in the assay with Rattus norvegicus [5] it was 3%; in the assay with Rattus norvegicus [6] it was 51%; in the assay on Rattus norvegicus [7], 15%.
As for `Cc1noc(C)c1C(OC1CCNCC1)c1ccc(C(C)C)cc1` (stereo not given), the Reduction was 45% in the assay on Rattus norvegicus [1], 4% in the assay with Rattus norvegicus [4], 8% with Rattus norvegicus [6] and 23% in the assay with Rattus norvegicus [2].
Taken in the same sequence, the figures for `CCCCOc1ccccc1C(c1cc(C)ns1)N1CCN(C)CC1` (stereo not given) were 74%, 32%, 57% and 67%.
In turn, `CC(C)OC(=O)C(C)(C)Oc1ccc(C(=O)c2ccc(Cl)cc2)cc1` [FENOFIBRATE] returned an MED in the assay on Rattus norvegicus [3] of 200.
